This is an account of results in ChEMBL document CHEMBL2202976, “Structure requirements for anaerobe processing of azo compounds: implications for prodrug design” (Bioorg Med Chem Lett, 2012).

Each structure is given as a SMILES string.

Common to all, as to format: ADME
A short description of data set [1]: Prodrug conversion assessed as Clostridium perfringens azoreductase-mediated prednisolone formation by HPLC analysis.
A short description of data set [2]: Drug metabolism assessed as Clostridium perfringens azoreductase-mediated reduction within 4 hrs by HPLC analysis.
Data set [3] in a line: Prodrug conversion assessed as Clostridium perfringens azoreductase-mediated disproportionation to parent amine by HPLC analysis.
The nature of data set [4]: Drug metabolism assessed as Clostridium perfringens azoreductase-mediated hydrazine intermediate formation by LCMS analysis. In outline:
(§1)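 Azo substrate incubated in Clostridium perfringens culture. Samples taken at 0 h and 6 h and analysed by LCMS, resolving parent azo isomer peaks from the hydrazine intermediate peak.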

The nature of data set [5]: Drug metabolism assessed as Clostridium perfringens azoreductase-mediated reoxidation of hydrazine intermediate to parent azo compound by LCMS analysis. In outline: as §1
A short description of data set [6]: Drug metabolism assessed as Clostridium perfringens azoreductase-mediated dihydroquinolone derivative formation by HPLC analysis.
The nature of data set [7]: Drug metabolism assessed as Clostridium perfringens-mediated hydrazine intermediate formation at 6 hrs by LCMS analysis. In outline: as §1
Another data set deals with azoreductase. The data set is described as follows: Drug metabolism assessed as Clostridium perfringens azoreductase-mediated reduction at 6 hrs by HPLC analysis. The note with it: read-out: Drug metabolism. In outline:
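Azo substrates incubated with Clostridium perfringens culture and sampled over time to 6 h. Parent loss and product formation followed by reverse-phase HPLC with PDA UV detection, with the azo chromophore absorbing at 300–400 nm.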

Data set [8] is described as follows: Drug metabolism assessed as Clostridium perfringens azoreductase-mediated reoxidation of hydrazine intermediate to parent azo compound at 6 hrs by LCMS analysis. In outline:
as §1

Consider `O=C(O)CCc1ccccc1/N=N/c1ccc(C(=O)NCC(=O)O)cc1`, for which the Drug metabolism result in data set [1] is “Not Active”.

`O=[N+]([O-])c1ccc(/N=N/c2ccc(O)cc2)cc1`: the Drug metabolism result in data set [2] and in data set [3] was “Active” in each case.

Regarding `O=C(O)c1ccc(/N=N/c2ccc(O)cc2)cc1`, the Drug metabolism result in data set [2] and in data set [3] was “Active” each time.

As for `N#Cc1ccc(/N=N/c2ccc(O)cc2)cc1`, the Drug metabolism entry in data set [2] and in data set [3] was “Active” each time.

Regarding `O=C(O)c1cccc(/N=N/c2ccccc2)c1`, the Drug metabolism result in [4] and in [5] was “Active” each time.

Turning to `Brc1ccc(/N=N/c2ccccc2)cc1`, the Drug metabolism result in [4] and in data set [5] was “Active” in each case.

As to `N#Cc1ccc(/N=N/c2ccccc2)cc1`, the Drug metabolism result in [4] and in data set [5] was “Active” throughout.

For the compound `FC(F)(F)c1ccc(/N=N/c2ccccc2)cc1`, the results for the Drug metabolism result in data set [4], in [5] and in data set [3] were “Active”, “Not Active” and “Active”, respectively.

Regarding `C[C@]12C=CC(=O)C=C1CC[C@@H]1[C@@H]2[C@@H](O)C[C@@]2(C)[C@H]1CC[C@]2(O)C(=O)COC(=O)CCc1ccccc1/N=N/c1ccc(C(=O)O)cc1`, the Drug metabolism entry is “Not Active” in data set [6], “Active” in [7], “Not Active” in data set [1] and “Active” in data set [8]. For the same compound, the metabolised at 6 h in the data set on azoreductase worked out at 55%.

For `O=C(O)CCc1ccccc1/N=N/c1ccc(C(=O)O)cc1`, in data set [1], the Drug metabolism result is “Not Active”.

In the case of `O=C(O)c1ccc(/N=N/c2ccccc2)cc1`, the Drug metabolism entry in data set [4] and in data set [5] was “Active” throughout.

Regarding `Oc1ccc(/N=N/c2ccc(Br)cc2)cc1`, the Drug metabolism entry in data set [2] and in data set [3] was “Active” throughout.

In the case of `CN(C)c1ccc(/N=N/c2ccccc2C(=O)O)cc1`, the Drug metabolism result in data set [2] and in [3] was “Active” in each case.

For `CN(C)c1ccc(/N=N/c2ccccc2)cc1` [DIMETHYL YELLOW], the Drug metabolism result in [2] and in data set [3] was “Active” in each case.
